Results: ChEMBL document CHEMBL2150888, “Conformationally constrained peptides from CD2 to modulate protein-protein interactions between CD2 and CD58” (J Med Chem, 2011)
*1 amine or outer side, *2 acyl side, *3 side chain or, on linkers, in order; H or OH if unused. Where a SMILES comes first, the peptide text is derived from it. [ ]: non-standard residue; d: D form. X1 = O=C(CCc1cccc2c1oc1c(CCN[*:1])cccc12)[*:2]

Assays:
T-cell = test: Inhibition of T-cell response to type 2 collagen in type 2 collagen primed T cells derived from transgenic mouse expressing functional HLA-DQ8 by [3H]thymidine incorporation assay; format: cell-based
Method in brief: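 Lymph node cells (draining popliteal, caudal, lumbar) taken 10 days after intradermal tail-base immunization of HLA-DQ8 transgenic mice with 200 µg native chick CII in CFA (1:1). 1 × 10^6 LNC challenged in vitro with CII at 50 µg/mL, with peptide at four concentrations (10–.01 µM); 3H-thymidine (1 µCi/well) pulse for last 18 h; Δcpm = test minus medium control; mean ±S.D., N = 4.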

[1] = Toxicity in human Caco2 cells assessed as cell viability incubated for 2 hrs by CellTiter-Glo assay; format: cell-based; conditions: Caco-2 cells, read-out: Activity
Method in brief: (§1)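 Caco-2 cells exposed to peptide (200–0.1 µM, diluted in serum-free medium from DMSO stock) for 2 and 3 h, washed with PBS, then CellTiter-Glo luminescence read. Blank-subtracted, with 0.1% SDS and 1% DMSO controls. Viability relative to cells without peptide; triplicates in two independent runs.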

[2] = Toxicity in human Jurkat cells assessed as cell viability incubated for 2 hrs by CellTiter-Glo assay; format: cell-based; conditions: read-out: Activity
Method in brief: (§2)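 Jurkat suspensions treated in tubes with peptide (diluted in serum-free medium from DMSO stock) for 2 h, washed by centrifugation, then CellTiter-Glo luminescence read on a microplate. Blank-subtracted, with SDS and 1% DMSO controls. Viability relative to cells without peptide; triplicates in two independent runs.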

[3] = target: T1, Lymphocyte function-associated antigen 3/T-cell surface antigen CD2 (Homo sapiens) (UniProt P06729+P19256); test: (§3) Inhibition of CD2-CD58 protein-protein interaction assessed as inhibition of cell adhesion between CD58 expressing human Caco2 cells and CD2 expressing human Jurkat cells by BCECF-AM fluorescent dye based fluorimetric assay; design: concentration or dose not given beside the values; conditions: concentration not given here
[4] = target: T1, Lymphocyte function-associated antigen 3/T-cell surface antigen CD2 (Homo sapiens); test: Inhibition of CD2-CD58 protein-protein interaction assessed as inhibition of cell adhesion between CD58 expressing human Caco2 cells and CD2 expressing human Jurkat cells at =< 1 uM by BCECF-AM fluorescent dye based fluorimetric assay
[5] = target: T2, Lymphocyte function-associated antigen 3/T-cell surface antigen CD2 (Homo sapiens, UniProt P06729+P19256); test: as §3
T2 sequence (P06729 whole entry): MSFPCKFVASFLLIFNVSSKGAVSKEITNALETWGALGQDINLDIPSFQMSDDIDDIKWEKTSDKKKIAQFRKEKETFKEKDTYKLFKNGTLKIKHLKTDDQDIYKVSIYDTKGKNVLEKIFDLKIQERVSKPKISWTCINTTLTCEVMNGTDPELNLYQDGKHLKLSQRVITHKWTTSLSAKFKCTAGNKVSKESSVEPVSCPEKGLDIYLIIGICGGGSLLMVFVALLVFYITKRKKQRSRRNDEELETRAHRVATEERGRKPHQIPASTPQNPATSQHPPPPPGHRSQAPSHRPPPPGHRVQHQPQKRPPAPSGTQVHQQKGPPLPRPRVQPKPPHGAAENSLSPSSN
T2 sequence (P19256 whole entry): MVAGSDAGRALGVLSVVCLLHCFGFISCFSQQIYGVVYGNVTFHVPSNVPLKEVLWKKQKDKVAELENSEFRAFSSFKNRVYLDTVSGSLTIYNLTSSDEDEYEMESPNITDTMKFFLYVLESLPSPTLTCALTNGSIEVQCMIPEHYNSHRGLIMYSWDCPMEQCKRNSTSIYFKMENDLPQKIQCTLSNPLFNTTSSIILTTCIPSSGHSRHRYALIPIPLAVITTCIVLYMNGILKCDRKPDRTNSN

[6] = Toxicity in human Jurkat cells assessed as cell viability at 200 yuM incubated for 2 hrs by CellTiter-Glo assay; format: cell-based; conditions: read-out: Activity; method in brief: as §2
[7] = Toxicity in human Caco2 cells assessed as cell viability at 200 uM incubated for 2 hrs by CellTiter-Glo assay; format: cell-based; conditions: Caco-2 cells, read-out: Activity; method in brief: as §1

Question: For `CC[C@H](C)[C@@H]1NC(=O)[C@H](CC(=O)O)NC(=O)[C@H](CC(=O)O)NC(=O)[C@@H]2CCCN2C(=O)[C@H]2CCCN2C(=O)[C@H](CC(=O)O)NC(=O)[C@H](Cc2ccc(O)cc2)NC(=O)[C@H]([C@@H](C)CC)NC(=O)[C@H](CO)NC(=O)[C@H](CCCCN)NC1=O`, which inhibition (T-cell) is on record?
Answer: Its inhibition is “Dose-dependent effect”.

Question: What about the viability at 2 h [1] of the same molecule?
Answer: Its viability at 2 h is > 95%.

Question: And the viability at 2 h [2]?
Answer: Its viability at 2 h is > 95%.

Question: With `CC[C@H](C)[C@@H]1NC(=O)[C@H](CCCCN)NC(=O)[C@H](CC(=O)O)NC(=O)[C@H](CC(=O)O)NC(=O)[C@@H]2CCCN2C(=O)[C@H]2CCCN2C(=O)[C@H](CC(=O)O)NC(=O)[C@H](Cc2ccc(O)cc2)NC1=O` as the molecule, how does the inhibition [3] read?
Answer: The inhibition was < 20%.

Question: Which inhibition [3] does the source give for `CC[C@H](C)[C@@H]1NC(=O)[C@H](CC(=O)O)NC(=O)[C@H](CC(=O)O)NC(=O)CCc2cccc3c2Oc2c(cccc2-3)CCNC(=O)[C@H](CC(=O)O)NC(=O)[C@H](Cc2ccc(O)cc2)NC(=O)[C@H]([C@@H](C)CC)NC(=O)[C@H](CO)NC(=O)[C@H](CCCCN)NC1=O` (cyclo(DDIKSIYD[X1])) here?
Answer: The inhibition was < 20%.

Question: With `CC[C@H](C)[C@@H]1NC(=O)[C@H](CCCCN)NC(=O)[C@H](CC(=O)O)NC(=O)[C@H](CC(=O)O)NC(=O)CCc2cccc3c2Oc2c(cccc2-3)CCNC(=O)[C@H](CC(=O)O)NC(=O)[C@H](Cc2ccc(O)cc2)NC1=O` (cyclo(DDKIYD[X1])) as the molecule, how does the inhibition [3] read?
Answer: The inhibition was < 20%.

Question: Which inhibition [4] does the source give for `CC[C@H](C)[C@@H]1NC(=O)[C@H](Cc2ccc(O)cc2)NC(=O)[C@H](CC(=O)O)NC(=O)CCc2cccc3c2Oc2c(cccc2-3)CCNC(=O)[C@H](CC(=O)O)NC(=O)[C@H](CC(=O)O)NC(=O)[C@H](CCCCN)NC1=O` (cyclo(DD[X1]DYIK)) here?
Answer: The inhibition was 80%.

Question: What about the IC50 [5] of the same molecule?
Answer: The IC50 was 11.1 nM.

Question: What about the viability at 2 h [1] of the same molecule?
Answer: Its viability at 2 h is > 95%.

Question: And the viability at 2 h [2]?
Answer: Its viability at 2 h is > 95%.

Question: What about the viability at 2 h, 200 µM [6] of the same molecule?
Answer: The viability at 2 h, 200 µM was 90%.

Question: What about the viability at 2 h, 200 µM [7] of the same molecule?
Answer: Its viability at 2 h, 200 µM is 90%.

Question: Which inhibition [3] does the source give for `CC[C@H](C)[C@@H]1NC(=O)[C@H](Cc2ccc(O)cc2)NC(=O)[C@H](CC(=O)O)NC(=O)CCc2cccc3c2Oc2c(cccc2-3)CCNC(=O)[C@H](CC(=O)O)NC(=O)[C@H](CC(=O)O)NC(=O)[C@H]([C@@H](C)CC)NC(=O)[C@H](CCCCN)NC(=O)[C@H](CO)NC1=O` (cyclo(DD[X1]DYISKI)) here?
Answer: Its inhibition is < 20%.

Question: Which inhibition [3] does the source give for H-KGKTDAISVKAI-NH2 here?
Answer: The inhibition was 18%.
